Experimental data: ChEMBL document CHEMBL3351385, “Synthesis and preliminary mechanistic evaluation of 5-(p-tolyl)-1-(quinolin-2-yl)pyrazole-3-carboxylic acid amides with potent antiproliferative activity on human cancer cell lines” (Eur J Med Chem, 2014)
Calls of active or inactive are those of the source. No cut-off for these calls is given here.

Assays:
[1] = molecular target: Casein kinase I isoform delta (Homo sapiens) (UniProt P48730); assay: Inhibition of CK1delta (unknown origin) assessed as remaining enzyme activity at 10 uM by radioactive [33P]-ATP filter binding assay
Chain of Casein kinase I isoform delta (Homo sapiens) (P48730 whole entry, looked up, canonical isoform): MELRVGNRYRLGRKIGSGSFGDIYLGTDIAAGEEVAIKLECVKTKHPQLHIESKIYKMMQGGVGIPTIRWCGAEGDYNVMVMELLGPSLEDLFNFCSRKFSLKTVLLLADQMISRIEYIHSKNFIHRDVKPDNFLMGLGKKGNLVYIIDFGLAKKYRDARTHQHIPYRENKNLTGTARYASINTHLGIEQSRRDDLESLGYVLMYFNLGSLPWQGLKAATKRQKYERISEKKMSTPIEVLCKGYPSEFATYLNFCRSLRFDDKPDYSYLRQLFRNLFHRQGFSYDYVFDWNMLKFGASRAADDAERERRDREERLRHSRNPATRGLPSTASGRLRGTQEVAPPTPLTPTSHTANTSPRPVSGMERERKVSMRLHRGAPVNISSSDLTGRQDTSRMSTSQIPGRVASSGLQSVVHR
How it was run: (§1)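 A single 10 µM concentration was tested across a 140-kinase panel. Activity was measured by a radioactive 33P-ATP filter-binding assay run at the International Center for Kinase Profiling, University of Dundee.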

[2] = Cytotoxicity against human HCT116 cells after 72 hrs by SRB assay; type: functional, cell-based; conditions: HCT-116, 72 h
How it was run: (§2)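 Cells kept in DMEM with 10% FCS and penicillin/streptomycin at 37°C, 5% CO2. 2000–3000 cells/well were seeded, and medium was refreshed the next day. DMSO solutions were added over 2.5–40 µM with matched DMSO-only controls for 72 h. Cells were then TCA-fixed, stained with 0.4% SRB in 1% acetic acid, solubilized in 10 mM Tris pH 8 and read at 515 nm. Data were normalized to DMSO wells and expressed as mean ±SD.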

[3] = molecular target: Inhibitor of nuclear factor kappa-B kinase subunit epsilon (Homo sapiens) (UniProt Q14164); assay: Inhibition of IKKepsilon (unknown origin) assessed as remaining enzyme activity at 10 uM by radioactive [33P]-ATP filter binding assay
[4] = molecular target: Serine/threonine-protein kinase PAK 2 (Homo sapiens) (UniProt Q13177); assay: Inhibition of PAK2 (unknown origin) assessed as remaining enzyme activity at 10 uM by radioactive [33P]-ATP filter binding assay
Chain of Serine/threonine-protein kinase PAK 2 (Homo sapiens) (Q13177 whole entry): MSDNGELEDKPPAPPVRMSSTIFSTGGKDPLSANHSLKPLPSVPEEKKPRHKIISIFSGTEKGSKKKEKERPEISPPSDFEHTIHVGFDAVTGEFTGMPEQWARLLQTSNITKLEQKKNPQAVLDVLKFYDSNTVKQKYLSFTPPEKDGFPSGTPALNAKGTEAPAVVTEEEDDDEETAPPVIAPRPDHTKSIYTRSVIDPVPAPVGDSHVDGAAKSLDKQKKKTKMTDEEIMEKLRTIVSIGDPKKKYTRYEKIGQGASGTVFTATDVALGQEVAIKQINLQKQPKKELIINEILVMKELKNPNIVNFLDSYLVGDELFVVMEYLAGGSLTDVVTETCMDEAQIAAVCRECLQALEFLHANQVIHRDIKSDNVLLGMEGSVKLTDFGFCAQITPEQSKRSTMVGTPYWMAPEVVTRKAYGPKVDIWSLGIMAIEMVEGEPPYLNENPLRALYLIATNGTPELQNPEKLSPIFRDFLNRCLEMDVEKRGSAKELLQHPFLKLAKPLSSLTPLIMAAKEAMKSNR

[5] = molecular target: Mitogen-activated protein kinase kinase kinase kinase 3 (Homo sapiens) (UniProt Q8IVH8); assay: Inhibition of MAP4K3 (unknown origin) assessed as remaining enzyme activity at 10 uM by radioactive [33P]-ATP filter binding assay
Chain of Mitogen-activated protein kinase kinase kinase kinase 3 (Homo sapiens) (Q8IVH8 whole entry): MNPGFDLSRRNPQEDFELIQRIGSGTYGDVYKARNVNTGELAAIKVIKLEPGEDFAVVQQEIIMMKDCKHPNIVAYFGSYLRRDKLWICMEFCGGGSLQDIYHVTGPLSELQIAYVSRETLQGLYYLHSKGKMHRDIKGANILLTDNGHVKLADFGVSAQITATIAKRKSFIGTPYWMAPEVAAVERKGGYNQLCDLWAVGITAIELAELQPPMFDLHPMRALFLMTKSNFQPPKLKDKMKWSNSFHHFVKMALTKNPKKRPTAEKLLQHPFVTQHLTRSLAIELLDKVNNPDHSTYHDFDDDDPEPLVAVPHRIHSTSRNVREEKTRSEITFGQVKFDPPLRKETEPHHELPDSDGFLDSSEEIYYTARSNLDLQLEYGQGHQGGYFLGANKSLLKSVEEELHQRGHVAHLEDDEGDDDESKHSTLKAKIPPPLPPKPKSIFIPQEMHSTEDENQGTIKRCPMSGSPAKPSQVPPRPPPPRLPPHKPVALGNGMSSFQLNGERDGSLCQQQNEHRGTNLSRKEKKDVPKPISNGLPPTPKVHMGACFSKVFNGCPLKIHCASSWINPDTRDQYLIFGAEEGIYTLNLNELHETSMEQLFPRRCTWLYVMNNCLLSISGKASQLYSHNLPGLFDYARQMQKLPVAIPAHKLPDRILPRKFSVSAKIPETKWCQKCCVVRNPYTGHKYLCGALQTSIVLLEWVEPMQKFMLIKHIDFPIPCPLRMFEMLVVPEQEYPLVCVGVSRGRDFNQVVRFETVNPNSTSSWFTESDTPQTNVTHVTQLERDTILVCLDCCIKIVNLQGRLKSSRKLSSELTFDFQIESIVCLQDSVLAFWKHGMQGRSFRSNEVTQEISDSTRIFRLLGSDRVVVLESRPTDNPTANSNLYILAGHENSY

[6] = system: MCF7; assay: Cytotoxicity against human MCF7 cells after 72 hrs by SRB assay; type: functional, cell-based; conditions: MCF7, 72 h; how it was run: as §2
[7] = molecular target: MAP kinase-interacting serine/threonine-protein kinase 1 (Homo sapiens) (UniProt Q9BUB5); assay: Inhibition of MNK1 (unknown origin) assessed as remaining enzyme activity at 10 uM by radioactive [33P]-ATP filter binding assay
Chain of MAP kinase-interacting serine/threonine-protein kinase 1 (Homo sapiens) (Q9BUB5 whole entry, looked up): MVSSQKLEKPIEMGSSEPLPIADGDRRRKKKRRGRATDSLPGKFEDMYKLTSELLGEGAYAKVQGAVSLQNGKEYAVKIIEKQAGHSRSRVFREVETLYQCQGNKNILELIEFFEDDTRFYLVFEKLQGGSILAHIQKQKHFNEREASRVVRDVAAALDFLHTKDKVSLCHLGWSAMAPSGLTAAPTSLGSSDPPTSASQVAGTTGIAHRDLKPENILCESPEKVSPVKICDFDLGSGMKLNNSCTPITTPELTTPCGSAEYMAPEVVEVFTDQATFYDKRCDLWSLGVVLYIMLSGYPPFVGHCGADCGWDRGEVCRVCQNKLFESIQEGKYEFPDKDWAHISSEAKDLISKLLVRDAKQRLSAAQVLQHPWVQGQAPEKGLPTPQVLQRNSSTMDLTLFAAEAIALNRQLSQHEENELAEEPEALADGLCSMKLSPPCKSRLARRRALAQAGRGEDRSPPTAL

[8] = molecular target: Ephrin type-A receptor 2 (Homo sapiens) (UniProt P29317); assay: Inhibition of EPHA2 (unknown origin) assessed as remaining enzyme activity at 10 uM by radioactive [33P]-ATP filter binding assay; how it was run: as §1
[9] = molecular target: Serine/threonine-protein kinase BRSK1 (Homo sapiens) (UniProt Q8TDC3); assay: Inhibition of BRSK1 (unknown origin) assessed as remaining enzyme activity at 10 uM by radioactive [33P]-ATP filter binding assay; how it was run: as §1
[10] = molecular target: Interleukin-1 receptor-associated kinase 4 (Homo sapiens) (UniProt Q9NWZ3); assay: Inhibition of IRAK4 (unknown origin) assessed as remaining enzyme activity at 10 uM by radioactive [33P]-ATP filter binding assay
Chain of Interleukin-1 receptor-associated kinase 4 (Homo sapiens) (Q9NWZ3 whole entry): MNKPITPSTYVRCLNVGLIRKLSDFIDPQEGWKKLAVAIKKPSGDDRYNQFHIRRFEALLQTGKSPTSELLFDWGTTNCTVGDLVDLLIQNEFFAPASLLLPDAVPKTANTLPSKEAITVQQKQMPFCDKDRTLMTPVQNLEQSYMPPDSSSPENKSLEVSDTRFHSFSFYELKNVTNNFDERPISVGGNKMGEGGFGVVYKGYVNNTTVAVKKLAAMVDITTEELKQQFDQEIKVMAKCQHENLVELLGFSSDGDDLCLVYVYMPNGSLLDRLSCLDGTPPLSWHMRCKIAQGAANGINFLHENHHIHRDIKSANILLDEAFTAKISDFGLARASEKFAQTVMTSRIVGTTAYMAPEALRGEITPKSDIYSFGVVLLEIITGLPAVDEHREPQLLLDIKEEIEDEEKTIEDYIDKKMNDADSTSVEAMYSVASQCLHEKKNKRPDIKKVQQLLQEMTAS

[11] = molecular target: High affinity nerve growth factor receptor (Homo sapiens) (UniProt P04629); assay: Inhibition of TrkA (unknown origin) assessed as remaining enzyme activity at 10 uM by radioactive [33P]-ATP filter binding assay
[12] = molecular target: Dual specificity tyrosine-phosphorylation-regulated kinase 2 (Homo sapiens) (UniProt Q92630); assay: Inhibition of DYRK2 (unknown origin) assessed as remaining enzyme activity at 10 uM by radioactive [33P]-ATP filter binding assay; how it was run: as §1
Chain of Dual specificity tyrosine-phosphorylation-regulated kinase 2 (Homo sapiens) (Q92630 whole entry): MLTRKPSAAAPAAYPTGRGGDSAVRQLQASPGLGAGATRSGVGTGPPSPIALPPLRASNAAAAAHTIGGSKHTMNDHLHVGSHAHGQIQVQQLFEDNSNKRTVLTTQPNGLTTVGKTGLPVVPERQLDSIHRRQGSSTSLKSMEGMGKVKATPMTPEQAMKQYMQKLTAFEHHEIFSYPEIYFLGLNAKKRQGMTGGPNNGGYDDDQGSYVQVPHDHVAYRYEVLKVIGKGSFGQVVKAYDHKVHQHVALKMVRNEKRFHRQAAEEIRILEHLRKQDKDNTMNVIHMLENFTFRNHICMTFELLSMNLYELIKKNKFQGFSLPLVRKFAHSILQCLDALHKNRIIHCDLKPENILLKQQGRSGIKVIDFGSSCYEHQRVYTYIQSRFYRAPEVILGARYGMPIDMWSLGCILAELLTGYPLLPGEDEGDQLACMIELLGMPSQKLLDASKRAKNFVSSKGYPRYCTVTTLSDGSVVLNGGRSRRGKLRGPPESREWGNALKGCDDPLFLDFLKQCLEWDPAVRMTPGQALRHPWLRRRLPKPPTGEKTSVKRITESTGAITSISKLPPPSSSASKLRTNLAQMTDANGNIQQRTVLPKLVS

[13] = molecular target: Serine/threonine-protein kinase MARK2 (Homo sapiens) (UniProt Q7KZI7); assay: Inhibition of MARK2 (unknown origin) assessed as remaining enzyme activity at 10 uM by radioactive [33P]-ATP filter binding assay
[14] = molecular target: Rho-associated protein kinase 2 (Homo sapiens) (UniProt O75116); assay: Inhibition of ROCK2 (unknown origin) assessed as remaining enzyme activity at 10 uM by radioactive [33P]-ATP filter binding assay
[15] = molecular target: Eukaryotic elongation factor 2 kinase (Homo sapiens) (UniProt O00418); assay: Inhibition of EF2K (unknown origin) assessed as remaining enzyme activity at 10 uM by radioactive [33P]-ATP filter binding assay; how it was run: as §1
[16] = molecular target: Serine/threonine-protein kinase 16 (Homo sapiens) (UniProt O75716); assay: Inhibition of MPSK1 (unknown origin) assessed as remaining enzyme activity at 10 uM by radioactive [33P]-ATP filter binding assay
Chain of Serine/threonine-protein kinase 16 (Homo sapiens) (O75716 whole entry): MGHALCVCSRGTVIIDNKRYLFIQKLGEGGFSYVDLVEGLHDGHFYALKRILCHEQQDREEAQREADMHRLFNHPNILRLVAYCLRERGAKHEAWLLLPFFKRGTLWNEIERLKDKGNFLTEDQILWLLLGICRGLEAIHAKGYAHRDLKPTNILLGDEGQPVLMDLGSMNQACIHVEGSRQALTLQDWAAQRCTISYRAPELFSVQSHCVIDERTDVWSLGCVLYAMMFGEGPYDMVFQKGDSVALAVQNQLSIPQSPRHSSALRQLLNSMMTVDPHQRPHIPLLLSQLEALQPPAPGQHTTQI

[17] = molecular target: Mitogen-activated protein kinase kinase kinase 1 (Homo sapiens) (UniProt Q13233); assay: Inhibition of MEKK1 (unknown origin) assessed as remaining enzyme activity at 10 uM by radioactive [33P]-ATP filter binding assay
[18] = molecular target: Mitogen-activated protein kinase 13 (Homo sapiens) (UniProt O15264); assay: Inhibition of p38delta (unknown origin) assessed as remaining enzyme activity at 10 uM by radioactive [33P]-ATP filter binding assay
[19] = molecular target: Tau-tubulin kinase 2 (Homo sapiens) (UniProt Q6IQ55); assay: Inhibition of TTBK2 (unknown origin) assessed as remaining enzyme activity at 10 uM by radioactive [33P]-ATP filter binding assay
[20] = molecular target: Mitogen-activated protein kinase 3 (Homo sapiens) (UniProt P27361); assay: Inhibition of ERK1 (unknown origin) assessed as remaining enzyme activity at 10 uM by radioactive [33P]-ATP filter binding assay; how it was run: as §1
Chain of Mitogen-activated protein kinase 3 (Homo sapiens) (P27361 whole entry): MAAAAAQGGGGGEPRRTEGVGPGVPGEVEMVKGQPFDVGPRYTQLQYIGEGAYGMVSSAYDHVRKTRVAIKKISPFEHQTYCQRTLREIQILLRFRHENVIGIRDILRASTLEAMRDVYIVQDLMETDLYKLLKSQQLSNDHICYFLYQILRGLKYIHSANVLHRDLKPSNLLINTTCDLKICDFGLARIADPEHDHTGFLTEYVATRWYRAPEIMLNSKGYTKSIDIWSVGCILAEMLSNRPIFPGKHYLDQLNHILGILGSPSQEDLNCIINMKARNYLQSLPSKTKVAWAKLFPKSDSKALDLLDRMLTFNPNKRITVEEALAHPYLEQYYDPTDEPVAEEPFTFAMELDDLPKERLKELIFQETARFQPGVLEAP

[21] = molecular target: Serine/threonine-protein kinase WNK1 (Homo sapiens) (UniProt Q9H4A3); assay: Inhibition of WNK1 (unknown origin) assessed as remaining enzyme activity at 10 uM by radioactive [33P]-ATP filter binding assay
[22] = molecular target: Serine/threonine-protein kinase PAK 5 (Homo sapiens) (UniProt Q9P286); assay: Inhibition of PAK5 (unknown origin) assessed as remaining enzyme activity at 10 uM by radioactive [33P]-ATP filter binding assay
[23] = molecular target: Tubulin (Homo sapiens) (UniProt P68371+Q9H4B7+P0DPH7+P68366+Q13509+Q71U36+P04350+Q3ZCM7+P07437+P68363+Q9BQE3+Q6PEY2+Q13885+Q9BVA1+Q9BUF5); assay: Inhibition of tubulin polymerization (unknown origin); type: protein-complex assay
[24] = molecular target: Mitogen-activated protein kinase 15 (Homo sapiens) (UniProt Q8TD08); assay: Inhibition of ERK8 (unknown origin) assessed as remaining enzyme activity at 10 uM by radioactive [33P]-ATP filter binding assay; how it was run: as §1
Chain of Mitogen-activated protein kinase 15 (Homo sapiens) (Q8TD08 whole entry): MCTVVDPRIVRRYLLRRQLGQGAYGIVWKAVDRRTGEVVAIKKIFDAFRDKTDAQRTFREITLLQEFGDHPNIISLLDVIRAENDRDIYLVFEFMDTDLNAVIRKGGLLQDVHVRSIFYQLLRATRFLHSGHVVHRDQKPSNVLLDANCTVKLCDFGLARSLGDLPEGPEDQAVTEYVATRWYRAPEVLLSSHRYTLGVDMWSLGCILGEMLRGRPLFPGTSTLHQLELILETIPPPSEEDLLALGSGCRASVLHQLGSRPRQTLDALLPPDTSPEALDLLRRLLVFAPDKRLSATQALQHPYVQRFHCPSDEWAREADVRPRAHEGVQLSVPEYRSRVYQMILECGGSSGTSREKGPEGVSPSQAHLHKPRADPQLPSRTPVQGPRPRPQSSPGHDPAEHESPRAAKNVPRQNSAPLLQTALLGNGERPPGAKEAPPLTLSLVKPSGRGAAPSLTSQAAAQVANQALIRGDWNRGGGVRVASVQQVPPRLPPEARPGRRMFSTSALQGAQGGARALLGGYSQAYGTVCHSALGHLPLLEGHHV

[25] = molecular target: Serine/threonine-protein kinase SIK3 (Homo sapiens) (UniProt Q9Y2K2); assay: Inhibition of SIK3 (unknown origin) assessed as remaining enzyme activity at 10 uM by radioactive [33P]-ATP filter binding assay
[26] = molecular target: Serine/threonine-protein kinase Nek6 (Homo sapiens) (UniProt Q9HC98); assay: Inhibition of NEK6 (unknown origin) assessed as remaining enzyme activity at 10 uM by radioactive [33P]-ATP filter binding assay
Chain of Serine/threonine-protein kinase Nek6 (Homo sapiens) (Q9HC98 whole entry): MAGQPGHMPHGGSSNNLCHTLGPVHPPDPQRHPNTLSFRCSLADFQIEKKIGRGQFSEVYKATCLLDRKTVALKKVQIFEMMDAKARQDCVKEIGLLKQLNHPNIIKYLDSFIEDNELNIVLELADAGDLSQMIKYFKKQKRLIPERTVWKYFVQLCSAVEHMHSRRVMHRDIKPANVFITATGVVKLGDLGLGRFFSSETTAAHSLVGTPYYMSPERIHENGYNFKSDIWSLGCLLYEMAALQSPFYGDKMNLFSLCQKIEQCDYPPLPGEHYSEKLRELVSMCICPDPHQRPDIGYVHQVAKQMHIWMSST

[27] = molecular target: MAP kinase-activated protein kinase 2 (Homo sapiens) (UniProt P49137); assay: Inhibition of MAPKAPK2 (unknown origin) assessed as remaining enzyme activity at 10 uM by radioactive [33P]-ATP filter binding assay
[28] = molecular target: Insulin receptor-related protein (Homo sapiens) (UniProt P14616); assay: Inhibition of IRR (unknown origin) assessed as remaining enzyme activity at 10 uM by radioactive [33P]-ATP filter binding assay

Activity [1]: 96%
Activity [3]: 112%
Activity [4]: 109%
Activity [5]: 90%
Activity [7]: 104%
Activity [8]: 111%
Activity [9]: 108%
Activity [10]: 90%
Activity [11]: 96%
Activity [12]: 96%
Activity [13]: 101%
Activity [14]: 85%
Activity [15]: 97%
Activity [16]: 113%
Activity [17]: 113%
Activity [18]: 87%
Activity [19]: 101%
Activity [20]: 103%
Activity [21]: 106%
Activity [22]: 97%
inhibition [23]: inactive
Activity [25]: 81%
Activity [26]: 116%
Activity [27]: 84%
Activity [28]: 100%
SMILES: Cc1ccc(-c2cc(C(=O)Nc3ccnc(Cl)c3)nn2-c2ccc3ccccc3n2)cc1
IC50 [2]: 1.1 µM
IC50 [6]: 3.3 µM
Activity [24]: 106%
